Lmaj promast = Leishmania major promastigote growth inhibition; AID 1063; Leishmania major promastigotes, resazurin fluorescence viability; inhibition, % at 10 µM; 9% of 200,000 active; in the data active means inhibition above about 50%;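 further: promastigotes grown with compound for 44 hours at 28 °C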
bCat KO growth = beta-catenin-lacking colon tumor cell growth suppression; HCT116 beta-catenin knockout viability, CellTiter-Glo, 60 h; hits give low values; viability, % at 10 µM; 1.5% of 140,000 active; AID 818;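 active means viability at or under a set limit, the compound median less 4 SD, cut at about 6% in these data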;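 further: 0% = Hyamine 1622 control at 20 µM and 100% = untreated cell control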
PMI act = activators of human phosphomannose isomerase | AID 1214 | activation factor at 20 µM | purified human PMI, coupled resazurin fluorescence, 20 min; hits give high values; 1 = vehicle control, 0 substrate-free wells | P34949 | 0.005% of 190,000 active;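 active means activation factor of 2 or more at 20 µM, relative to plate controls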
Target sequence (P34949 whole entry, looked up): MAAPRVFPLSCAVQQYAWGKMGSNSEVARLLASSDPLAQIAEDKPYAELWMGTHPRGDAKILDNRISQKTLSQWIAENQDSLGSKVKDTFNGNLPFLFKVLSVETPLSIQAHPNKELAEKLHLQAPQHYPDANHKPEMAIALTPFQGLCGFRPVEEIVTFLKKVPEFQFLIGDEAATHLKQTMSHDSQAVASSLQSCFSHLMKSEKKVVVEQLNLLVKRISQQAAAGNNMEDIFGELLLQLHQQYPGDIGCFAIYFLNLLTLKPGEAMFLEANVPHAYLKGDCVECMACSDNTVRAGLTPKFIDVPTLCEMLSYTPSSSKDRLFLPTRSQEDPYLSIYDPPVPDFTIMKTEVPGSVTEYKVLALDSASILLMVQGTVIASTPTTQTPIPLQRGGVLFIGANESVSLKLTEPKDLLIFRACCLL
PMI act hi M6P = increases human PMI activity with near-saturating mannose 6-phosphate | P34949 | coupled PMI enzyme assay, resazurin fluorescence, 20 min; hits give high values; 1 = untreated enzyme, 0 = substrate-free blank | activation factor at 20 µM | 0.34% of 190,000 active | AID 1216;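 active means activation factor of 2 or more at 20 µM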
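Test system: human phosphomannose isomerase with PGI, G6PDH, diaphorase coupling enzymes; amount: 15 ng/mL PMI; incubation: enzyme reaction with compound 20 min at room temperature; technique: resorufin fluorescence (Ex 544/Em 590 nm) from resazurin via diaphorase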
PTEN del growth = growth suppressors of cells with PTEN tumor suppressor deletion | 1.2% of 140,000 active | HCT116 PTEN-null viability, CellTiter-Glo, 60 h; hits give low values | viability, % at 10 µM;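 active means viability at or below a set limit, 4 SD under the median of all tested compounds, cut at about 3.7% in these data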;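 further: PTEN knockout HCT116 line with beta catenin targeted HCT116 as companion control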
* marks the source's active call; other numbers are inactive results; . = no result shown. Compounds with a hit are over-represented: about 9.6% of the library has one in this group of screens.

SMILES	Lmaj promast	bCat KO growth	PMI act	PMI act hi M6P	PTEN del growth
Cc1cccc(NC(=O)COC(=O)c2ccc([N+](=O)[O-])o2)c1C	-1	.	1	0.9	.
CN(C)S(=O)(=O)c1cccc(NC(=O)COC(=O)CCOc2ccccc2)c1	0	.	1	1	.
Cc1ccc(C(O)CN2C3=NCCN3c3ccccc32)cc1 (stereo not given)	96*	67	0.9	0.8	70
Nc1nnc(SCC(=O)Nc2sc3c(c2C(=O)c2ccccc2)CCCC3)s1	57*	79	0.7	0.6	78
COc1ccc(OCCC(=O)NCC23CC4CC(CC(C4)C2)C3)cc1	97*	.	1	1	.
Cc1cccc(-c2nc3ccccc3c(=O)n2NC(=O)/C=C/c2ccc([N+](=O)[O-])cc2)c1	52*	89	0.8	0.9	83
COc1ccc(CCNC(=O)c2ccc(CN3CCC(Cc4ccccc4)CC3)cc2)cc1	0	65	1.1	1.1	71
CS/C(=N\S(=O)(=O)c1cccs1)NC(=O)CSc1nc2ccccc2s1	-3	101	1.7	2.4*	91
COc1ccc(CNC(=O)c2c(N)n(CCCN3CCOCC3)c3nc4ccccc4nc23)cc1	87*	1.4*	0.8	0.8	1.7*
O=C(COC(=O)c1cccc(NS(=O)(=O)c2ccc(F)c(F)c2)c1)NC(=O)NC1CCCCC1	82*	83	1.1	0.9	75
CCOC(=O)N1CCc2c(sc(NC(=O)c3ccc(S(=O)(=O)N4CCCC4)cc3)c2C#N)C1	57*	83	1.3	1.1	77
CCCNC(=O)C1CCN(S(=O)(=O)c2cccc3nonc23)CC1	-6	.	1	0.9	.
CC1CCN(C(=O)CSc2nc3ccccc3c(=O)n2Cc2ccc3c(c2)OCO3)CC1	8	88	1	1.1	71
Cc1cc(N2CCN(C)CC2)nc2ccc(NC(=O)c3ccccc3F)cc12	42	.	1	1	.
c1ccc2c(c1)C(=NCC1CCCO1)NC2=NCC1CCCO1 (stereo not given)	5	88	1	0.9	94
Cc1ccc(C)c(C2C(C#N)=C(N)Oc3cc(C)oc(=O)c32)c1 (stereo not given)	-4	91	1	1	92
Cc1ccc(C2Nc3ccccc3NC3=C2C(=O)OC(C)C3)cc1 (stereo not given)	12	94	0.9	0.9	97
COc1ccc(/C=C2\C(=O)NCC(=O)N2Cc2ccccc2)cc1	-3	52	1.1	1.1	41
Cc1cccc2cc3c(N)c(C#N)sc3nc12	-3	60	0.8	1	86
CCOC(=O)c1ccc(CNCc2ccc(C)cc2)cc1	79*	95	1	1	89
CC(C)c1ccc(NC(=S)N2CCN(Cc3ccccc3)CC2)cc1	86*	.	0.9	0.9	.
CCOC(=O)c1ccc(N2CCN(c3ccccc3F)CC2)c(NC(=O)Nc2ccccc2)c1	97*	78	1	1.1	70
Cc1ccc(CCN2C(=O)CCC2(C)C(=O)NCc2cccnc2)cc1 (stereo not given)	-4	110	1	1	114
CCCc1ncc(C(O)c2ccccc2OC)n1C (stereo not given)	1	.	1	0.9	.
O=C(C1CCC(Cn2c(=S)[nH]c3ccccc3c2=O)CC1)N1CCN(c2ccccc2)CC1 (stereo not given)	99*	.	.	.	.
SMILES	Lmaj promast	bCat KO growth	PMI act	PMI act hi M6P	PTEN del growth
CCCC1CCC(=C(C#N)C(N)=O)CC1 (stereo not given)	-3	106	1.1	1	102
Cc1ccc(OCc2nnc(SCC(=O)Nc3cccc4ccccc34)n2-c2ccccc2)cc1	95*	54	0.8	0.8	45
CC1C/C(=N\NC(=O)c2cccnc2)CC(C)(C)C1 (stereo not given)	-13	.	1.2	1.1	.
CCCC(=Nc1ccccc1OC)C1=C(O)CC(c2ccccc2)CC1=O (stereo not given)	99*	98	0.9	0.7	85
N#C/C(=C/c1ccco1)c1nc2ccccc2s1	57*	75	1	0.9	74
O=C(CCSCCc1ccccn1)Nc1ccc(Br)cn1	-7	89	1	1.1	92
Cc1ccc(C(C(=O)NC2CCCCC2)N(C(=O)Cc2c[nH]c3ccccc23)c2ccccc2)o1 (stereo not given)	18	62	0.8	1	64
O=C(NCCC1=CCCCC1)c1cc(-c2ccccn2)nc2ccccc12	0	.	1	1	.
Cc1ccc(NC(=O)Cc2cn(C)c3ccccc23)cc1F	-2	.	0.9	0.9	.
O=C(NC(CSSCC(NC(=O)c1ccccc1)C(=O)O)C(=O)O)c1ccccc1 (stereo not given)	-12	.	0.9	1.1	.
N#CCC(=O)NCCCc1ccccc1	-2	98	1	0.9	96
Cc1nc2scc(-c3ccccc3)c2c(=O)n1N=C1C=CC(=O)C=C1	36	.	.	.	.
CC(=O)Nc1ccc(NC(=O)c2ccc(-n3c(C)ccc3C)cc2)cc1	68*	18	0.8	0.8	15
Cc1ccc(Nc2ncnc(N)n2)cc1C	-3	.	1	1	.
C/C(=N\NC(=O)c1ccccc1)c1ccc(C)c([N+](=O)[O-])c1	-6	95	0.9	1	102
CCOC(=O)C1=C(C)N=c2s/c(=C3/C(=O)Nc4ccccc43)c(=O)n2C1c1ccc(C)cc1 (stereo not given)	54*	106	0.9	1	91
O=C(NCc1ccco1)c1ccc(N2CCOCC2)c([N+](=O)[O-])c1	-4	.	1	1	.
Cc1cc(C)c(C(=O)/C=C/c2ccc(C(C)C)cc2)c(=O)[nH]1	84*	14	1	0.9	15
O=C(OCC(=O)C12CC3CC(CC(C3)C1)C2)c1cccnc1Cl	60*	82	1	1	97
O=C(COC(=O)C1CCCCC1)Nc1ccccc1OC(F)F	-7	.	1.1	1	.
Cc1ccsc1CN1CCC(C(=O)NCc2ccccc2Cl)CC1	92*	86	1.1	1.2	96
CCCCNC(=O)c1cc2c(-c3ccc(Cl)cc3)nn(C)c2s1	-1	91	0.8	0.9	91
O=c1c2ccccc2nc(N/N=C/c2c(O)ccc3ccccc23)n1O	100*	7	1	1	9
CCCc1ccc(OCC(=O)NNC(=O)c2cccnc2)cc1	-6	.	1.1	0.7	.
CCN(CC)S(=O)(=O)c1cc([N+](=O)[O-])ccc1NNC(=O)Nc1ccc(Cl)c(Cl)c1	100*	1.4*	0.9	1	1.0*
SMILES	Lmaj promast	bCat KO growth	PMI act	PMI act hi M6P	PTEN del growth
NC(=S)N/N=C\c1ccccc1OCc1ccccc1	68*	31	1	1	56
CCOC(=O)c1sc(NC(=O)c2sccc2C)cc1C	69*	72	0.9	0.9	71
O=c1c2c(nc3c(-c4ccccc4)c[nH]n13)CCCC2	74*	89	1	1	111
COc1ccc(NC(=O)C(Sc2ccccc2)c2ccccc2)c(OC)c1 (stereo not given)	2	91	0.9	0.9	77
CCCCC(=O)Nc1cccc(-c2nn3c(C)nnc3s2)c1	3	107	0.9	0.9	96
Cc1cnn(-c2cc(N/N=C/c3ccccc3)ncn2)c1	-4	100	1	1.1	91

Screening data deposited in PubChem by several laboratories.
